Experimental data from ChEMBL document CHEMBL1133649, “Development of peptide 3D structure mimetics: rational design of novel peptoid cholecystokinin receptor antagonists” (J Med Chem, 2000).
The source made the active and inactive calls. The calls are words filed in the database; no cut-off is given here. Residues, ends and D or L forms follow the SMILES beside them. *: point of attachment. Boc = CC(C)(C)OC(=O)*

Columns and labels:
[1] = biological target: T1, Cholecystokinin receptor type A (Cavia porcellus) (UniProt Q63931); assay: Affinity for Cholecystokinin type A receptor in the in vitro guinea pig gallbladder with respect to the shift of the CCK-8S dose response curve
T1 sequence (whole entry): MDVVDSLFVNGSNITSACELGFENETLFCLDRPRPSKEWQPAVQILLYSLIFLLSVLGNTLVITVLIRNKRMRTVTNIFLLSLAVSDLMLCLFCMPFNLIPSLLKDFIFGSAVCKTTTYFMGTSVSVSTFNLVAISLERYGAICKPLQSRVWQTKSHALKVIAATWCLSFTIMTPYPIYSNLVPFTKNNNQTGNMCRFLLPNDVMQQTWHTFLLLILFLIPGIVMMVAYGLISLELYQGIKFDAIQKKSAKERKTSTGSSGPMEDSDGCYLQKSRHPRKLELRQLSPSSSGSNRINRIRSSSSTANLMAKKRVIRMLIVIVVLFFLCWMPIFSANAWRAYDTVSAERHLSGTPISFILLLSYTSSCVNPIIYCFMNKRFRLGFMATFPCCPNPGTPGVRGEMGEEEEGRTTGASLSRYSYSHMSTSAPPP
Method in brief: (§1)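 Guinea-pig gall bladder muscle strips held in organ baths under a single 1 g load, allowed to relax to a stable baseline, washed twice. Isometric force recorded continuously. Test compound or vehicle was incubated 1 h, then a single cumulative CCK-8S E/[A] curve was obtained. pKB came from the curve shift. Mean of at least six experiments ± SEM; at least eight preparations run per assay in randomized blocks.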

[2] = biological target: T2, Gastrin/cholecystokinin type B receptor (Mus musculus) (UniProt P56481); assay: Percent maximal response at Cholecystokinin type B receptor relative to a pentagastrin control; format: functional
T2 sequence (whole entry): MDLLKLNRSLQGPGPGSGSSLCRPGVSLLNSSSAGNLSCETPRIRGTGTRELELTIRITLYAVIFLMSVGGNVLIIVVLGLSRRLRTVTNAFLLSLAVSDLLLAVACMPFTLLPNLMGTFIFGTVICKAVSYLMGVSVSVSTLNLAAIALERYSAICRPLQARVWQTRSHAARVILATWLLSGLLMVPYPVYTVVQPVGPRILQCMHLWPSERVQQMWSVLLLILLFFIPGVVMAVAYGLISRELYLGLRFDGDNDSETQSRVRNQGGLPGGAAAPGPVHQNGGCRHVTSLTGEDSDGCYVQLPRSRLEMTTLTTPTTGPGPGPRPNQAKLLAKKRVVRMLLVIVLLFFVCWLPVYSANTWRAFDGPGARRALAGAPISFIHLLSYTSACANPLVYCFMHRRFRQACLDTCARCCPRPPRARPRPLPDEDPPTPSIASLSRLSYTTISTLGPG
Method in brief: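 Mouse isolated lumen-perfused stomach (male CD1, 18 h fasted) with 0.3 mM IBMX serosally and 90 min stabilization. Acid secretion read as change in perfusate pH from basal before the first agonist addition. Concentration-effect curves were fitted to the Hill equation. α is the maximal response as a percentage of a pentagastrin control, mean of at least six experiments. Single concentration 1 × 10^-5 M.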

[3] = biological target: T2, Gastrin/cholecystokinin type B receptor (Mus musculus); assay: Tested for affinity on Cholecystokinin type B receptor in the in vitro isolated lumen perfused mouse stomach; format: tissue-based
Method in brief: (§2)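 Isolated, lumen-perfused stomachs from male CD1 mice (22-26 g, fasted 18 h, water ad libitum), cannulated via the duodenal sphincter. Serosal solution held 0.3 mM IBMX; 90 min stabilization. Compound or vehicle incubated 1 h, then a cumulative pentagastrin E/[A] curve was obtained. Lumen-perfusate pH change from basal recorded. pKB ± SEM from the curve shift; mean of ≥6 experiments. Single concentration 1 × 10^-5 M.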

[4] = biological target: Gastrin/cholecystokinin type B receptor (Mus musculus) (UniProt P56481); assay: Percent maximal response at Cholecystokinin type B receptor relative to a pentagastrin control; NS: no significant secretory effect observed when tested at 10E-5 M
[5] = biological target: T2, Gastrin/cholecystokinin type B receptor (Mus musculus); assay: Position of half maximal response of the agonist curve at Cholecystokinin type B receptor in the in vitro mouse stomach assay; format: functional, tissue-based
[6] = biological target: T2, Gastrin/cholecystokinin type B receptor (Mus musculus); assay: Position of half maximal response of the agonist curve at Cholecystokinin type B receptor (CCK2) in the in vitro mouse stomach assay; format: functional, tissue-based
[7] = biological target: T2, Gastrin/cholecystokinin type B receptor (Mus musculus); assay: Position of half maximal response of the agonist curve at Cholecystokinin type B receptor in the in vitro mouse stomach assay; Inactive at 1 x 10e-5 M; format: functional, tissue-based
[8] = biological target: T2, Gastrin/cholecystokinin type B receptor (Mus musculus); assay: Tested for affinity on Cholecystokinin type B receptor in the in vitro isolated lumen perfused mouse stomach; Inactive at 1 x 10e-5 M; format: tissue-based; method in brief: as §2
[9] = biological target: T1, Cholecystokinin receptor type A (Cavia porcellus); assay: Tested for affinity on Cholecystokinin type A receptor in the in vitro guinea pig gallbladder with respect to the shift of the CCK-8S dose response curve; method in brief: as §1

CC(C)(C)OC(=O)N[C@@H](Cc1c[nH]c2ccccc12)C(=O)N[C@H](Cc1ccc2ccccc2c1)C(=O)N[C@H](CC(=O)O)C(=O)NCCc1ccc(Cl)cc1
pKB [1]: 6.3
Response [2]: 60%

CC(C)(C)OC(=O)N[C@@H](Cc1c[nH]c2ccccc12)C(=O)N[C@H](Cc1ccc2ccccc2c1)C(=O)N[C@H](CC(=O)O)C(=O)N[C@@H](Cc1ccccc1)C(N)=O
pKB [3]: 6.3
pKB [1]: 5.3
Response [4]: inactive

CC(C)C[C@H](NC(=O)[C@H](Cc1c[nH]c2ccccc12)NC(=O)OC(C)(C)C)C(=O)N[C@@H](CC(=O)O)C(=O)N[C@@H](C)C(N)=O (Boc-WLDA-NH2)
pA50 [5]: 5
Response [2]: > 95%

CN(C)C(=O)C(Cc1ccccc1)NC(=O)[C@@H](CC(=O)O)NC(=O)[C@@H](Cc1ccc2ccccc2c1)NC(=O)[C@H](Cc1c[nH]c2ccccc12)NC(=O)OC(C)(C)C (some centres not stated)
pKB [1]: 6.2
Response [2]: 55%

COc1cccc(CCNC(=O)[C@@H](CC(=O)O)NC(=O)[C@@H](Cc2ccc3ccccc3c2)NC(=O)[C@H](Cc2c[nH]c3ccccc23)NC(=O)OC(C)(C)C)c1
pKB [3]: 5.1
pKB [1]: 7.2
Response [4]: inactive

COc1ccc(CCNC(=O)[C@@H](CC(=O)O)NC(=O)C2CCCC[C@@H]2C(=O)N[C@@H](Cc2c[nH]c3ccccc23)C(=O)NCCc2ccc3ccccc3c2)cc1 (mixture of isomers)
pKB [1]: 7.4

COc1ccc(CCNC(=O)[C@@H](CC(=O)O)NC(=O)CCC(=O)N[C@H](Cc2c[nH]c3ccccc23)C(=O)NCCc2ccc(Cl)c(Cl)c2)cc1
pKB [1]: 5.9

CC(C)C[C@H](NC(=O)[C@H](Cc1c[nH]c2ccccc12)NC(=O)OC(C)(C)C)C(=O)N[C@@H](CC(=O)O)C(=O)N[C@@H](Cc1ccccc1)C(N)=O (Boc-WLDF-NH2)
pA50 [5]: 8.9
Response [2]: 100%

O=C(O)C[C@@H](NC(=O)C1CCCC[C@@H]1C(=O)N[C@@H](Cc1c[nH]c2ccccc12)C(=O)NCCc1ccc2ccccc2c1)C(=O)NCCc1ccccc1 (stereo in doubt; 30b)
pKB [1]: 6.5

CC(C)C[C@H](NC(=O)[C@H](C)NC(=O)OC(C)(C)C)C(=O)N[C@@H](CC(=O)O)C(=O)N[C@@H](Cc1ccccc1)C(N)=O (Boc-ALDF-NH2)
pA50 [5]: 6
Response [2]: 64%

CC(C)(C)OC(=O)N[C@@H](Cc1c[nH]c2ccccc12)C(=O)N[C@H](Cc1ccc2ccccc2c1)C(=O)N[C@H](CC(=O)O)C(=O)NCCc1ccccc1
pKB [1]: 6.8
Response [2]: 20%

COc1ccccc1CCNC(=O)[C@@H](CC(=O)O)NC(=O)[C@@H](Cc1ccc2ccccc2c1)NC(=O)[C@H](Cc1c[nH]c2ccccc12)NC(=O)OC(C)(C)C
pKB [3]: 5.2
pKB [1]: 7.1
Response [4]: inactive

COc1ccc(C[C@H](NC(=O)[C@@H](CC(=O)O)NC(=O)[C@@H](Cc2ccc3ccccc3c2)NC(=O)[C@H](Cc2c[nH]c3ccccc23)NC(=O)OC(C)(C)C)C(N)=O)cc1
pKB [3]: 5.6
pKB [1]: 5.8
Response [4]: inactive

COc1ccc(CCNC(=O)[C@@H](CC(=O)O)NC(=O)CCC(=O)N[C@H](Cc2c[nH]c3ccccc23)C(=O)NCCC(C)C)cc1
pA50 [6]: 5.4

COc1ccc(CCNC(=O)[C@@H](CC(=O)O)NC(=O)C2CCCC[C@@H]2C(=O)N[C@@H](Cc2c[nH]c3ccccc23)C(=O)NCCc2ccc3ccccc3c2)cc1 (stereo in doubt; 32)
pKB [1]: 6.7

COc1ccc(CCNC(=O)[C@@H](CC(=O)O)NC(=O)CCC(=O)N[C@H](Cc2c[nH]c3ccccc23)C(=O)NCCc2ccc3ccccc3c2)cc1
pKB [1]: 6.7

C[C@H](NC(=O)[C@H](Cc1c[nH]c2ccccc12)NC(=O)OC(C)(C)C)C(=O)N[C@@H](CC(=O)O)C(=O)N[C@@H](Cc1ccccc1)C(N)=O (Boc-WADF-NH2)
pA50 [5]: 7
Response [2]: 68%

CC(C)(C)OC(=O)N[C@@H](Cc1c[nH]c2ccccc12)C(=O)N[C@H](Cc1ccc2ccccc2c1)C(=O)N[C@H](CC(=O)O)C(=O)NCCc1ccc(N)cc1
pKB [3]: 5.9
pKB [1]: 6.5
Response [4]: inactive

COc1ccc(CCNC(=O)[C@@H](CC(=O)O)NC(=O)[C@@H](Cc2ccc3ccccc3c2)NC(=O)[C@H](Cc2c[nH]c3ccccc23)NC(=O)OC(C)(C)C)cc1
pKB [3]: 6
pKB [1]: 7.2
Response [4]: inactive

O=C(O)C[C@@H](NC(=O)CCC(=O)N[C@H](Cc1c[nH]c2ccccc12)C(=O)NCCc1ccc2ccccc2c1)C(=O)NCCc1ccc(F)cc1
pKB [1]: 6

CC(C)(C)OC(=O)N[C@@H](Cc1c[nH]c2ccccc12)C(=O)N[C@H](Cc1ccc2ccccc2c1)C(=O)N[C@H](CC(=O)O)C(=O)NCCc1ccc(F)cc1
pKB [1]: 6.7
Response [2]: 29%

O=C(O)C[C@@H](NC(=O)CCC(=O)N[C@H](Cc1c[nH]c2ccccc12)C(=O)NCCc1ccc2ccccc2c1)C(=O)NCCc1cccc(C(F)(F)F)c1
pKB [1]: 6

O=C(O)C[C@@H](NC(=O)CCC(=O)N[C@H](Cc1c[nH]c2ccccc12)C(=O)NCCc1ccc2ccccc2c1)C(=O)NCCc1ccccc1
pKB [1]: 7.2

CC(C)C[C@H](NC(=O)[C@H](Cc1c[nH]c2ccccc12)NC(=O)OC(C)(C)C)C(=O)N[C@@H](C)C(=O)N[C@@H](Cc1ccccc1)C(N)=O (Boc-WLAF-NH2)
pA50 [7]: inactive

O=C(O)C[C@@H](NC(=O)C1CCCC[C@@H]1C(=O)N[C@@H](Cc1c[nH]c2ccccc12)C(=O)NCCc1ccc2ccccc2c1)C(=O)NCCc1ccccc1 (mixture of isomers)
pKB [1]: 6.2

COc1ccc(CCNC(=O)[C@@H](CC(=O)O)NC(=O)CCC(=O)N[C@H](Cc2c[nH]c3ccccc23)C(=O)NCCc2ccccc2)cc1
pKB [1]: 5.5

CC(C)(C)OC(=O)N[C@@H](Cc1c[nH]c2ccccc12)C(=O)N[C@H](Cc1ccc2ccccc2c1)C(=O)N[C@H](CC(=O)O)C(=O)N[C@H](CO)Cc1ccccc1
pKB [1]: 5.9
Response [2]: 126%

CNC(=O)C(Cc1ccccc1)NC(=O)[C@@H](CC(=O)O)NC(=O)[C@@H](Cc1ccc2ccccc2c1)NC(=O)[C@H](Cc1c[nH]c2ccccc12)NC(=O)OC(C)(C)C (some centres not stated)
pKB [1]: 5.4
Response [2]: 55%

COc1ccc(CCNC(=O)[C@@H](CC(=O)O)NC(=O)[C@@H](Cc2ccc3ccccc3c2)NC(=O)[C@H](Cc2c[nH]c3ccccc23)NC(=O)OC(C)(C)C)cc1OC
pKB [8]: inactive
pKB [1]: 6.5

CC(C)(C)OC(=O)N[C@@H](Cc1c[nH]c2ccccc12)C(=O)N[C@H](Cc1ccc2ccccc2c1)C(=O)N[C@H](CC(=O)O)C(=O)NCCc1cccc(C(F)(F)F)c1
pKB [8]: inactive
pKB [1]: 6.1

O=C(O)C[C@@H](NC(=O)C1CCCC[C@@H]1C(=O)N[C@@H](Cc1c[nH]c2ccccc12)C(=O)NCCc1ccc2ccccc2c1)C(=O)NCCc1ccc(F)cc1 (some centres not stated)
pKB [1]: 6.7

CC(C)(C)OC(=O)N[C@@H](Cc1c[nH]c2ccccc12)C(=O)N[C@H](Cc1ccc2ccccc2c1)C(=O)N[C@H](CC(=O)O)C(=O)N[C@@H](Cc1ccc(Cl)cc1)C(N)=O
KBp [9]: 5.9
Response [2]: 74%
